Laboratory results published in ChEMBL document CHEMBL4622996, “Discovery of Vixotrigine: A Novel Use-Dependent Sodium Channel Blocker for the Treatment of Trigeminal Neuralgia” (ACS Med Chem Lett, 2020).
Active and inactive are the calls of the source. The rule behind the calls is not given here.

How the values were obtained:
Rattus norvegicus [1] = assay: Antiinflammatory activity in complete Freund's adjuvant-induced knee joint rat model of subchronic inflammation assessed as inhibition of CFA-induced hypersensitivity to pain at 1 mg/kg, BID; type: functional, organism-based
Outline: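 CFA-induced knee joint model of subchronic inflammation; oral 1 mg/kg BID over a 5-day dosing period; reversal of hypersensitivity compared against celecoxib.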

[2] = Tmax in rat at 3 mg/kg, po; type: ADME, organism-based; settings: in vivo
[3] = biological target: T1, Solute carrier organic anion transporter family member 1B3 (Homo sapiens, UniProt Q9NPD5); assay: Inhibition of OATP1B3 (unknown origin)
T1 sequence (Q9NPD5 whole entry): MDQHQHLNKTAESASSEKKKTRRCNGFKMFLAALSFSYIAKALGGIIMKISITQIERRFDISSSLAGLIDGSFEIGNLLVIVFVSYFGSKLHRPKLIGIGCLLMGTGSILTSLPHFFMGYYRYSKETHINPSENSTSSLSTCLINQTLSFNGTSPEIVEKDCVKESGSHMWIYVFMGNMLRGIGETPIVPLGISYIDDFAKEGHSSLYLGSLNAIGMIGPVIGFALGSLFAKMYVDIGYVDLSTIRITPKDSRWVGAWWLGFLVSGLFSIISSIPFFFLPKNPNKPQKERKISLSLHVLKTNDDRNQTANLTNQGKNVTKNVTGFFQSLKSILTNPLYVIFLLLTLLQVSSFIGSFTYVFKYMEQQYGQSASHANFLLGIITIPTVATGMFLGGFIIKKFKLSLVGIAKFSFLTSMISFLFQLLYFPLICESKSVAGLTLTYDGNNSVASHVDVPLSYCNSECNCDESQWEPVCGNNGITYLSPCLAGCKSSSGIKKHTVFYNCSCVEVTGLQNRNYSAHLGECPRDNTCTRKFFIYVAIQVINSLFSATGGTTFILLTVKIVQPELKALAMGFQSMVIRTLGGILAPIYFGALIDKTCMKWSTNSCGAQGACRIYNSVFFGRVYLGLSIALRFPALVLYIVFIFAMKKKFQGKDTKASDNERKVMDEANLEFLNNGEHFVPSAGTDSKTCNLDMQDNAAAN

[4] = Oral bioavailability in monkey at 3 mg/kg; type: ADME, organism-based, Macaca mulatta; settings: rhesus monkey, in vivo
Cytochrome P450 2C9 = Cytochrome P450 2C9 (Homo sapiens, UniProt P11712); assay: Inhibition of CYP2C9 (unknown origin); type: ADME
Rattus norvegicus [5] = assay: Antinociceptive activity in rat model of chronic constriction injury-induced neuropathic pain assessed as inhibition of mechanical allodynia at 0.5 to 5 mg/kg, po BID administered 22 days post surgery and measured after 6 to 8 days; type: functional, organism-based
Outline: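 Chronic constriction injury neuropathic pain model in rat; oral dosing at 0.5 or 5 mg/kg BID starting day 22; mechanical allodynia read after 6 and 8 days of dosing; gabapentin 30 mg/kg po BID as positive control. Free plasma levels sampled on day 8, 0.5 h postdose.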

[6] = biological target: T2, Amine oxidase [flavin-containing] A (Homo sapiens, UniProt P21397); assay: Inhibition of MAO-A (unknown origin)
T2 sequence (P21397 whole entry): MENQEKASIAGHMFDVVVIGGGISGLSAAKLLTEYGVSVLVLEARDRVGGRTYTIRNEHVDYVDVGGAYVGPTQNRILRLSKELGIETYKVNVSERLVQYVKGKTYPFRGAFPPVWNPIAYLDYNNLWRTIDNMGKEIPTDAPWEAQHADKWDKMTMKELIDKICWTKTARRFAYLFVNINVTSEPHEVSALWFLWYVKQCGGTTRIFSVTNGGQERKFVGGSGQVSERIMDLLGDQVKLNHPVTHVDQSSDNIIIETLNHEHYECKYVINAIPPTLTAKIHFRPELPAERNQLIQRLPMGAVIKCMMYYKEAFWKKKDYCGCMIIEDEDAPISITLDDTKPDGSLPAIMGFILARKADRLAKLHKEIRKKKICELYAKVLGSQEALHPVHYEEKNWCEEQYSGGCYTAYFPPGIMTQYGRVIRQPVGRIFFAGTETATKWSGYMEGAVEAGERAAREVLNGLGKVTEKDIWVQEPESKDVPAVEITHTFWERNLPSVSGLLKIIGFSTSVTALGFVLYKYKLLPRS

[7] = Total blood clearance in rat blood at 0.5 mg/kg, iv; type: ADME, organism-based
[8] = Ratio of drug level in brain to blood in rat; type: ADME, tissue-based; settings: read-out: Kbb
[9] = Half life in monkey at 0.5 mg/kg, iv; type: ADME, organism-based, Macaca mulatta; settings: rhesus monkey, in vivo
[10] = biological target: T3, Solute carrier family 22 member 6 (Homo sapiens, UniProt Q4U2R8); assay: Inhibition of OAT1 (unknown origin)
T3 sequence (Q4U2R8 whole entry): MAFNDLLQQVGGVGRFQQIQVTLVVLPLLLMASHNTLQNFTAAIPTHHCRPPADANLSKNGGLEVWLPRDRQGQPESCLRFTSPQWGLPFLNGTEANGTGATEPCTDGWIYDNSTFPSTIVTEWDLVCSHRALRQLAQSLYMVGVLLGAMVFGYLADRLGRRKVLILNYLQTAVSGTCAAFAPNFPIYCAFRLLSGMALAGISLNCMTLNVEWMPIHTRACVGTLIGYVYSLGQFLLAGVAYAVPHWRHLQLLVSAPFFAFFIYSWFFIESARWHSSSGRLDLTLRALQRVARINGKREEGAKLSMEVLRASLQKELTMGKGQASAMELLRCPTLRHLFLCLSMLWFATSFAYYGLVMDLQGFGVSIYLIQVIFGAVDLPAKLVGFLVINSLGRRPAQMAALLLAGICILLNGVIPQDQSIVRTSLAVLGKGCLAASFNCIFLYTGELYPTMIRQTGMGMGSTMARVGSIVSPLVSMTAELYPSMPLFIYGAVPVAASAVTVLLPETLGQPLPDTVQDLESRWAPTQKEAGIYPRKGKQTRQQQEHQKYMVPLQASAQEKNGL

Cytochrome P450 2C9, sequence (P11712 whole entry): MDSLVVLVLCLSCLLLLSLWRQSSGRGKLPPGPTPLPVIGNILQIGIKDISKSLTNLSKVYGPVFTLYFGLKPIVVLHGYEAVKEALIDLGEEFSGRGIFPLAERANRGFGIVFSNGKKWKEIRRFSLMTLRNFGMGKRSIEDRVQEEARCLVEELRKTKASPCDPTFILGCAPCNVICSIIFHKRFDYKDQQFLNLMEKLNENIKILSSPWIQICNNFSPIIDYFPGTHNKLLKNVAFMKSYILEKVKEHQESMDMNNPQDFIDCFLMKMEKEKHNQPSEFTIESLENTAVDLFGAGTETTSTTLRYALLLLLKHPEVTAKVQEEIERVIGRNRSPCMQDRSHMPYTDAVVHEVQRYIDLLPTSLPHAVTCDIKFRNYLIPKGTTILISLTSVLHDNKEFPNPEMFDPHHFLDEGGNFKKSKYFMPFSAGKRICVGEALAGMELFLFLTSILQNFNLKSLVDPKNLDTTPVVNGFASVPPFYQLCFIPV

Tmax [2]: 0.5 h
inhibition (INH) [3]: Not Active
bioavailability [4]: 42%
IC50 (Cytochrome P450 2C9): > 100 µM
Ki [6]: > 10 µM
clearance [7]: 2.34 L/h/kg
Kp [8]: 6.8
half-life [9]: 5 h
inhibition (INH) [10]: Not Active
Compound: Cl.NC(=O)[C@@H]1CC[C@H](c2ccc(OCc3ccccc3F)cc2)N1 [RAXATRIGINE HYDROCHLORIDE]
Activity (Rattus norvegicus [1]): Active
Activity (Rattus norvegicus [5]): Active
